Data as given in ChEMBL document CHEMBL3864121, “Development of ebsulfur analogues as potent antibacterials against methicillin-resistant Staphylococcus aureus” (Bioorg Med Chem, 2016).
Values after ≈ are worked out from the molar mass of the structure shown. Active and inactive are the calls of the source. No cut-off for these calls is given here.

Assays:
Staphylococcus aureus [1] = experiment: Antibacterial activity against methicillin-sensitive Staphylococcus aureus ATCC 6538 measured after overnight incubation by broth double-dilution method; format: functional
Procedure, shortened: (§1)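 MIC by broth double-dilution in liquid Mueller-Hinton medium. Values are reported in µg/mL.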

Staphylococcus aureus [2] = experiment: Antibacterial activity against methicillin-sensitive Staphylococcus aureus ATCC 25923 measured after overnight incubation by broth double-dilution method; format: functional; procedure, shortened: as §1
Staphylococcus aureus [3] = experiment: Antibacterial activity against methicillin-sensitive Staphylococcus aureus ATCC 29213 measured after overnight incubation by broth double-dilution method; format: functional; procedure, shortened: as §1
Staphylococcus aureus [4] = experiment: Antibacterial activity against methicillin-resistant Staphylococcus aureus ATCC 33591 measured after overnight incubation by broth double-dilution method; format: functional; procedure, shortened: as §1
Staphylococcus aureus [5] = experiment: Antibacterial activity against methicillin-resistant Staphylococcus aureus 1 measured after overnight incubation by broth double-dilution method; format: functional; procedure, shortened: as §1
Staphylococcus aureus [6] = experiment: Antibacterial activity against methicillin-resistant Staphylococcus aureus 2 measured after overnight incubation by broth double-dilution method; format: functional; procedure, shortened: as §1
Staphylococcus aureus [7] = experiment: Antibacterial activity against methicillin-resistant Staphylococcus aureus BRS3 measured after overnight incubation by broth double-dilution method; format: functional; procedure, shortened: as §1
Staphylococcus aureus [8] = experiment: Antibacterial activity against methicillin-resistant Staphylococcus aureus C1 measured after overnight incubation by broth double-dilution method; format: functional; procedure, shortened: as §1
Staphylococcus aureus [9] = experiment: Antibacterial activity against methicillin-resistant Staphylococcus aureus C2 measured after overnight incubation by broth double-dilution method; format: functional; procedure, shortened: as §1
Staphylococcus aureus [10] = experiment: Antibacterial activity against methicillin-resistant Staphylococcus aureus C7 measured after overnight incubation by broth double-dilution method; format: functional; procedure, shortened: as §1
Staphylococcus aureus [11] = experiment: Antibacterial activity against methicillin-resistant Staphylococcus aureus C14 measured after overnight incubation by broth double-dilution method; format: functional; procedure, shortened: as §1
Staphylococcus aureus [12] = experiment: Antibacterial activity against methicillin-resistant Staphylococcus aureus C16 measured after overnight incubation by broth double-dilution method; format: functional; procedure, shortened: as §1
Staphylococcus aureus [13] = experiment: Antibacterial activity against methicillin-resistant Staphylococcus aureus C19 measured after overnight incubation by broth double-dilution method; format: functional; procedure, shortened: as §1
Staphylococcus aureus [14] = experiment: Antibacterial activity against methicillin-resistant Staphylococcus aureus G1 measured after overnight incubation by broth double-dilution method; format: functional; procedure, shortened: as §1
Staphylococcus aureus [15] = experiment: Antibacterial activity against methicillin-resistant Staphylococcus aureus G6 measured after overnight incubation by broth double-dilution method; format: functional; procedure, shortened: as §1
Staphylococcus aureus [16] = experiment: Antibacterial activity against methicillin-resistant Staphylococcus aureus G12 measured after overnight incubation by broth double-dilution method; format: functional; procedure, shortened: as §1
Staphylococcus aureus [17] = experiment: Antibacterial activity against methicillin-resistant Staphylococcus aureus G14 measured after overnight incubation by broth double-dilution method; format: functional; procedure, shortened: as §1
Staphylococcus aureus [18] = experiment: Antibacterial activity against methicillin-resistant Staphylococcus aureus NRS4 measured after overnight incubation by broth double-dilution method; format: functional; procedure, shortened: as §1
Staphylococcus aureus [19] = experiment: Antibacterial activity against methicillin-resistant Staphylococcus aureus NRS51 measured after overnight incubation by broth double-dilution method; format: functional; procedure, shortened: as §1
Staphylococcus aureus [20] = experiment: Antibacterial activity against methicillin-resistant Staphylococcus aureus NRS77 measured after overnight incubation by broth double-dilution method; format: functional; procedure, shortened: as §1
Staphylococcus aureus [21] = experiment: Antibacterial activity against methicillin-resistant Staphylococcus aureus S14 measured after overnight incubation by broth double-dilution method; format: functional; procedure, shortened: as §1
Staphylococcus aureus [22] = experiment: Antibacterial activity against methicillin-resistant Staphylococcus aureus S17 measured after overnight incubation by broth double-dilution method; format: functional; procedure, shortened: as §1
Staphylococcus aureus [23] = experiment: Antibacterial activity against methicillin-resistant Staphylococcus aureus S22 measured after overnight incubation by broth double-dilution method; format: functional; procedure, shortened: as §1
Staphylococcus aureus [24] = experiment: Antibacterial activity against methicillin-resistant Staphylococcus aureus S24 measured after overnight incubation by broth double-dilution method; format: functional; procedure, shortened: as §1
Staphylococcus aureus [25] = experiment: Antibacterial activity against methicillin-resistant Staphylococcus aureus USA100 measured after overnight incubation by broth double-dilution method; format: functional; procedure, shortened: as §1
Staphylococcus aureus [26] = experiment: Antibacterial activity against methicillin-resistant Staphylococcus aureus USA200 measured after overnight incubation by broth double-dilution method; format: functional; procedure, shortened: as §1
Staphylococcus aureus [27] = experiment: Antibacterial activity against methicillin-resistant Staphylococcus aureus USA300 measured after overnight incubation by broth double-dilution method; format: functional; procedure, shortened: as §1
Staphylococcus aureus [28] = experiment: Antibacterial activity against methicillin-resistant Staphylococcus aureus USA600 measured after overnight incubation by broth double-dilution method; format: functional; procedure, shortened: as §1
[29] = tested on: Staphylococcus epidermidis; experiment: Antibacterial activity against Staphylococcus epidermidis ATCC 35984 measured after overnight incubation by broth double-dilution method; format: functional; settings: RP62A
Procedure, shortened: (§2)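 MIC by broth double-dilution in Mueller-Hinton medium. Re-testing at the time-kill inoculum used 1×10^6 CFU/mL.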

Enterococcus faecalis [30] = experiment: Antibacterial activity against Enterococcus faecalis ATCC 29212 measured after overnight incubation by broth double-dilution method; format: functional; procedure, shortened: as §2
Enterococcus faecalis [31] = experiment: Antibacterial activity against Enterococcus faecalis ATCC 49533 measured after overnight incubation by broth double-dilution method; format: functional; procedure, shortened: as §2
Enterococcus faecium = experiment: Antibacterial activity against Enterococcus faecium BM4105-RF measured after overnight incubation by broth double-dilution method; format: functional; procedure, shortened: as §1
Enterococcus = experiment: Antibacterial activity against Vancomycin-resistant Enterococcus measured after overnight incubation by broth double-dilution method; format: functional; procedure, shortened: as §1
Listeria monocytogenes = experiment: Antibacterial activity against Listeria monocytogenes ATCC 19115 measured after overnight incubation by broth double-dilution method; format: functional; procedure, shortened: as §2
[32] = tested on: Mycolicibacterium smegmatis; experiment: Antibacterial activity against Mycobacterium smegmatis MC2-155 measured after overnight incubation by broth double-dilution method; format: functional; settings: str. MC2 155; procedure, shortened: as §1
[33] = Cytotoxicity against HEK293 cells assessed as cell death up to 10 ug/ml measured after 24 hrs by resazurin dye-based fluorescence analysis relative to untreated control; format: toxicity; settings: human, hek293, 24 h
Staphylococcus aureus [34] = experiment: Bacteriostatic activity against methicillin-resistant Staphylococcus aureus S22 at 0.5 times MIC measured up to 3 to 6 hrs by time kill analysis; format: functional
Staphylococcus aureus [35] = experiment: Bacteriostatic activity against methicillin-resistant Staphylococcus aureus S22 at MIC measured up to 3 to 6 hrs by time kill analysis; format: functional
Staphylococcus aureus [36] = experiment: Bacteriostatic activity against methicillin-resistant Staphylococcus aureus S22 at 4 times MIC measured after 24 hrs by time kill analysis; format: functional
[37] = tested on: Staphylococcus epidermidis RP62A; experiment: Inhibition of thioredoxin reductase in Staphylococcus epidermidis ATCC 35984 assessed as induction of ROS production at 1 to 4 times MIC measured after 1 hr by DCFH-DA staining-based fluorescence microscopic analysis
Procedure, shortened: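 Untreated cells served as the negative control and 1 mM H2O2 as the positive control. Cells were stained with DCFH-DA (40 µg/mL) and ROS were visualized by fluorescence microscopy.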

Staphylococcus aureus [38] = experiment: Antibacterial activity against methicillin-resistant Staphylococcus aureus S22 using 1 10^6CFU/ml measured after overnight incubation by broth double-dilution method; format: functional
[39] = Cytotoxicity against HEK293 cells assessed as cell death at […] measured after 24 hrs by resazurin dye-based fluorescence analysis relative to untreated control; format: toxicity; settings: human, hek293, 24 h

Structure (SMILES)	MIC (Staphylococcus aureus [1]) [µg/mL]	MIC (Staphylococcus aureus [2]) [µg/mL]	MIC (Staphylococcus aureus [3]) [µg/mL]	MIC (Staphylococcus aureus [4]) [µg/mL]	MIC (Staphylococcus aureus [5]) [µg/mL]	MIC (Staphylococcus aureus [6]) [µg/mL]	MIC (Staphylococcus aureus [7]) [µg/mL]	MIC (Staphylococcus aureus [8]) [µg/mL]	MIC (Staphylococcus aureus [9]) [µg/mL]	MIC (Staphylococcus aureus [10]) [µg/mL]	MIC (Staphylococcus aureus [11]) [µg/mL]	MIC (Staphylococcus aureus [12]) [µg/mL]	MIC (Staphylococcus aureus [13]) [µg/mL]	MIC (Staphylococcus aureus [14]) [µg/mL]	MIC (Staphylococcus aureus [15]) [µg/mL]	MIC (Staphylococcus aureus [16]) [µg/mL]	MIC (Staphylococcus aureus [17]) [µg/mL]	MIC (Staphylococcus aureus [18]) [µg/mL]	MIC (Staphylococcus aureus [19]) [µg/mL]	MIC (Staphylococcus aureus [20]) [µg/mL]	further results
O=c1c2ccccc2sn1-c1cccc2ccccc12	> 125	2 (≈ 7.21 µM)	0.5 (≈ 1.8 µM)	0.5 (≈ 1.8 µM)	1 (≈ 3.61 µM)	0.5 (≈ 1.8 µM)	2 (≈ 7.21 µM)	2 (≈ 7.21 µM)	0.5 (≈ 1.8 µM)	1 (≈ 3.61 µM)	2 (≈ 7.21 µM)	15.6 (≈ 56.2 µM)	0.5 (≈ 1.8 µM)	2 (≈ 7.21 µM)	0.5 (≈ 1.8 µM)	0.5 (≈ 1.8 µM)	2 (≈ 7.21 µM)	2 (≈ 7.21 µM)	1 (≈ 3.61 µM)	2 (≈ 7.21 µM)	MIC (Staphylococcus aureus [21]): ≤ 0.25 µg/mL; MIC (Staphylococcus aureus [22]): 1 µg/mL (≈ 3.61 µM); MIC (Staphylococcus aureus [23]): 1 µg/mL (≈ 3.61 µM); MIC (Staphylococcus aureus [24]): 0.5 µg/mL (≈ 1.8 µM); MIC (Staphylococcus aureus [25]): 0.5 µg/mL (≈ 1.8 µM); MIC (Staphylococcus aureus [26]): 2 µg/mL (≈ 7.21 µM); MIC (Staphylococcus aureus [27]): 2 µg/mL (≈ 7.21 µM); MIC (Staphylococcus aureus [28]): 2 µg/mL (≈ 7.21 µM); MIC [29]: 0.25 µg/mL (≈ 0.901 µM); MIC (Enterococcus faecalis [30]): > 125 µg/mL; MIC (Enterococcus faecalis [31]): > 125 µg/mL; MIC (Enterococcus faecium): > 125 µg/mL; MIC (Enterococcus): 0.5 µg/mL (≈ 1.8 µM); MIC (Listeria monocytogenes): 2 µg/mL (≈ 7.21 µM); MIC [32]: 1 µg/mL (≈ 3.61 µM); Activity [33]: > 20%
CCCCCCn1sc2ccccc2c1=O	7.8 (≈ 33.1 µM)	3.9 (≈ 16.6 µM)	3.9 (≈ 16.6 µM)	2 (≈ 8.5 µM)	2 (≈ 8.5 µM)	3.9 (≈ 16.6 µM)	3.9 (≈ 16.6 µM)	3.9 (≈ 16.6 µM)	3.9 (≈ 16.6 µM)	3.9 (≈ 16.6 µM)	3.9 (≈ 16.6 µM)	7.8 (≈ 33.1 µM)	2 (≈ 8.5 µM)	0.5 (≈ 2.12 µM)	3.9 (≈ 16.6 µM)	2 (≈ 8.5 µM)	2 (≈ 8.5 µM)	3.9 (≈ 16.6 µM)	3.9 (≈ 16.6 µM)	3.9 (≈ 16.6 µM)	MIC (Staphylococcus aureus [21]): ≤ 0.25 µg/mL; MIC (Staphylococcus aureus [22]): 3.9 µg/mL (≈ 16.6 µM); MIC (Staphylococcus aureus [23]): 3.9 µg/mL (≈ 16.6 µM); MIC (Staphylococcus aureus [24]): 3.9 µg/mL (≈ 16.6 µM); MIC (Staphylococcus aureus [25]): 7.8 µg/mL (≈ 33.1 µM); MIC (Staphylococcus aureus [26]): 7.8 µg/mL (≈ 33.1 µM); MIC (Staphylococcus aureus [27]): 3.9 µg/mL (≈ 16.6 µM); MIC (Staphylococcus aureus [28]): 7.8 µg/mL (≈ 33.1 µM); MIC [29]: 2 µg/mL (≈ 8.5 µM); MIC (Enterococcus faecalis [30]): > 125 µg/mL; MIC (Enterococcus faecalis [31]): > 125 µg/mL; MIC (Enterococcus faecium): 7.8 µg/mL (≈ 33.1 µM); MIC (Enterococcus): 2 µg/mL (≈ 8.5 µM); MIC (Listeria monocytogenes): 3.9 µg/mL (≈ 16.6 µM); MIC [32]: 2 µg/mL (≈ 8.5 µM); Activity (Staphylococcus aureus [34]): Active; Activity (Staphylococcus aureus [35]): Active; Activity (Staphylococcus aureus [36]): Active; Activity [37]: Active; Activity (Staphylococcus aureus [38]): Active
O=c1c2ccccc2sn1CCc1ccccc1	3.9 (≈ 15.3 µM)	1 (≈ 3.92 µM)	2 (≈ 7.83 µM)	1 (≈ 3.92 µM)	1 (≈ 3.92 µM)	1 (≈ 3.92 µM)	2 (≈ 7.83 µM)	2 (≈ 7.83 µM)	2 (≈ 7.83 µM)	2 (≈ 7.83 µM)	2 (≈ 7.83 µM)	3.9 (≈ 15.3 µM)	1 (≈ 3.92 µM)	0.5 (≈ 1.96 µM)	1 (≈ 3.92 µM)	1 (≈ 3.92 µM)	1 (≈ 3.92 µM)	2 (≈ 7.83 µM)	2 (≈ 7.83 µM)	2 (≈ 7.83 µM)	MIC (Staphylococcus aureus [21]): 0.5 µg/mL (≈ 1.96 µM); MIC (Staphylococcus aureus [22]): 1 µg/mL (≈ 3.92 µM); MIC (Staphylococcus aureus [23]): 3.9 µg/mL (≈ 15.3 µM); MIC (Staphylococcus aureus [24]): 2 µg/mL (≈ 7.83 µM); MIC (Staphylococcus aureus [25]): 3.9 µg/mL (≈ 15.3 µM); MIC (Staphylococcus aureus [26]): 2 µg/mL (≈ 7.83 µM); MIC (Staphylococcus aureus [27]): 2 µg/mL (≈ 7.83 µM); MIC (Staphylococcus aureus [28]): 3.9 µg/mL (≈ 15.3 µM); MIC [29]: 2 µg/mL (≈ 7.83 µM); MIC (Enterococcus faecalis [30]): > 125 µg/mL; MIC (Enterococcus faecalis [31]): > 125 µg/mL; MIC (Enterococcus faecium): > 125 µg/mL; MIC (Enterococcus): 1 µg/mL (≈ 3.92 µM); MIC (Listeria monocytogenes): 3.9 µg/mL (≈ 15.3 µM); MIC [32]: 2 µg/mL (≈ 7.83 µM); Activity [39]: > 20%
